{"source": "paper PMC11022936", "about": "(Drug Metabolism and Disposition, 2023)", "key": {"[1]": {"type": "in vivo, rat", "conditions": "for Total % of dose (total radioactivity in sample), feces / Total % of dose (total radioactivity in sample), urine / percentage of dose in feces / percentage of dose in urine: 0-48 h pool; for percentage of dose in feces / percentage of dose in urine: single oral 40 mg/kg; for concentration at 1 h / concentration at 3 h / concentration at 8 h: Han Wistar, rat, plasma, po; for administered dose recovered in feces (mean) / urinary excretion of administered dose (mean): intact male and female rats"}, "[2]": {"assay": "Mouse 28-day repeat dose, plasma metabolite profiling", "type": "in vivo", "conditions": "mouse plasma AUC0-24h pool"}, "[3]": {"assay": "Human MAD study, plasma AUC0-24h pools, metabolite concentrations", "type": "in vivo", "conditions": "human AUC0-24h plasma pool", "procedure,_shortened": "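Plasma came from healthy male volunteers given unlabelled test compound once daily in a phase I multiple-ascending-dose study. Groups: 5 mg (day 10, n = 8), 10 mg (day 14, n = 8), 15 mg (day 10, n = 7). Samples were pooled time-proportionally across participants into one AUC0-24h pool per dose, protein-precipitated and run by LC-HRMS. DRE = summed concentrations of parent plus quantified metabolites.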"}, "[4]": {"assay": "Fraction unbound in plasma, equilibrium dialysis", "type": "in vitro ADME", "conditions": "human plasma, 1 µmol/L, 37°C, 16 h, mean ± S.D., n = 3", "procedure,_shortened": "(§1)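 Equilibrium dialysis used frozen pooled plasma (n>3 donors, K2-EDTA): human (mixed sex), rat (male Han Wistar), dog (male beagle). Plasma spiked with test compound at 0.1, 1.0 or 10 was dialysed against phosphate buffer pH 7.4 for 16 h at 37°C, in triplicate. Calibration standards were made in spiked plasma. fu = buffer concentration / plasma concentration. Recovery = total compound found after dialysis / total added.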"}, "[5]": {"assay": "Fraction unbound in plasma, equilibrium dialysis", "type": "in vitro ADME", "conditions": "rat plasma, 10 µmol/L, 37°C, 16 h, mean ± S.D., n = 3", "procedure,_shortened": "as §1"}, "[6]": {"assay": "Fraction unbound in plasma, equilibrium dialysis", "type": "in vitro ADME", "conditions": "dog plasma, 10 µmol/L, 37°C, 16 h, mean ± S.D., n = 3", "procedure,_shortened": "as §1"}, "[7]": {"assay": "Rat 3-month repeated-dose GLP toxicity study", "conditions": "both, SD, in vivo, po, 125 mg/kg/day"}, "[8]": {"assay": "Dog 3-month repeated-dose GLP toxicity study", "conditions": "both, in vivo, po, 100 mg/kg/day"}, "MPO": {"system": "MPO", "conditions": "read-out: potency toward MPO (IC50); in vitro; ref Inghardt et al., 2022; cited from earlier work"}, "[9]": {"conditions": "ref Inghardt et al., 2022; cited from earlier work"}, "[10]": {"conditions": "rats; ref Inghardt et al., 2022; cited from earlier work"}, "[11]": {"conditions": "dogs; ref Inghardt et al., 2022; cited from earlier work"}, "[12]": {"conditions": "human; ref Tong et al., 2010; cited from earlier work"}, "[13]": {"conditions": "BDC male rats, oral, 0-24 h pool"}, "[14]": {"conditions": "female intact rats, oral 40 mg/kg"}, "[15]": {"conditions": "female intact rats, oral 40 mg/kg, 40 mg/kg"}, "[16]": {"conditions": "male intact rats, oral 40 mg/kg, 40 mg/kg"}, "[17]": {"conditions": "male intact rats, oral 40 mg/kg, listed as [^14C]AZD4831, 40 mg/kg"}}, "note": "Where “and” joins values, the source holds several entries; their conditions need not be identical. Equal entries are not always repeated. Where two headings read alike, the source gives them in different places."}
{"smiles": "C[C@@H](N)c1cc(Cl)ccc1Cn1c(=S)[nH]c(=O)c2[nH]ccc21", "note": "[AZD4831, (R)-1-(2-(1-aminoethyl)-4-chlorobenzyl)-2-thioxo-2,3-dihydro-1H-pyrrolo[3,2-d]pyrimidin-4(5H)-one]", "values": [{"measurement": "dose fraction excreted in bile within 0-24 hours", "setting": "[1]; BDC female rats, oral 40 mg/kg", "result": 10, "unit": "%"}, {"measurement": "percent of administered dose in bile", "setting": "[1]; BDC female rats, oral, 0-24 h pool", "result": 0.2, "unit": "%"}, {"measurement": "dose fraction excreted in bile within 0-24 hours", "setting": "[1]; BDC male rats, oral 40 mg/kg", "result": 21, "unit": "%"}, {"measurement": "percent of administered dose in bile", "setting": "[1]; [13]", "result": "< 0.1", "unit": "%"}, {"measurement": "percent of dose in feces", "setting": "[1]; [13]", "result": 20, "unit": "%"}, {"measurement": "percent of dose in urine", "setting": "[1]; [13]", "result": 26, "unit": "%"}, {"measurement": "Sum % of dose (integrated radioactive peaks), feces", "setting": "[1]; [14]", "result": "35.5 % of dose"}, {"measurement": "Sum % of dose (integrated radioactive peaks), urine", "setting": "[1]; [14]", "result": "31.3 % of dose"}, {"measurement": "Total % of dose (total radioactivity in sample), feces", "setting": "[1]; [15]", "result": "43 % of dose"}, {"measurement": "Total % of dose (total radioactivity in sample), urine", "setting": "[1]; [15]", "result": "34 % of dose"}, {"measurement": "Total % of dose (total radioactivity in sample), urine", "setting": "[1]; female intact rats, oral 40 mg/kg, listed as [^14C]AZD4831, 40 mg/kg", "result": "34.4 % of dose"}, {"measurement": "percentage of dose in feces", "setting": "[1]; female intact rats, 40 mg/kg", "result": "31 % of dose and 30.7 % of dose"}, {"measurement": "percentage of dose in urine", "setting": "[1]; female intact rats, 40 mg/kg", "result": "30 % of dose and 30.3 % of dose"}, {"measurement": "Sum µmol equiv/L (integrated radioactive peaks) in plasma", "setting": "[1]; female rats, 1 h", "result": 10.4, "unit": "µmol equiv/L"}, {"measurement": "Total µmol equiv/L (total radioactivity) in plasma", "setting": "[1]; female rats, 1 h, oral", "result": 12.5, "unit": "µmol equiv/L"}, {"measurement": "% of total radioactivity in plasma", "setting": "[1]; female rats, 1 h, oral 40 mg/kg", "result": "72.8 % of total"}, {"measurement": "Sum µmol equiv/L (integrated radioactive peaks) in plasma", "setting": "[1]; female rats, 3 h", "result": 13.8, "unit": "µmol equiv/L"}, {"measurement": "Total µmol equiv/L (total radioactivity) in plasma", "setting": "[1]; female rats, 3 h, oral", "result": 15.9, "unit": "µmol equiv/L"}, {"measurement": "% of total radioactivity in plasma", "setting": "[1]; female rats, 3 h, oral 40 mg/kg", "result": "77.5 % of total"}, {"measurement": "Sum µmol equiv/L (integrated radioactive peaks) in plasma", "setting": "[1]; female rats, 8 h", "result": 11.7, "unit": "µmol equiv/L"}, {"measurement": "Total µmol equiv/L (total radioactivity) in plasma", "setting": "[1]; female rats, 8 h, oral", "result": 13.4, "unit": "µmol equiv/L"}, {"measurement": "% of total radioactivity in plasma", "setting": "[1]; female rats, 8 h, oral 40 mg/kg", "result": "82.1 % of total"}, {"measurement": "concentration at 1 h", "setting": "[1]; female, 40 mg/kg", "result": 9.1, "unit": "µM"}, {"measurement": "concentration at 3 h", "setting": "[1]; female, 40 mg/kg", "result": 12.3, "unit": "µM"}, {"measurement": "concentration at 8 h", "setting": "[1]; female, 40 mg/kg", "result": 11, "unit": "µM"}, {"measurement": "administered dose recovered in feces (mean)", "setting": "[1]; intravenous", "result": 46.9, "unit": "%"}, {"measurement": "urinary excretion of administered dose (mean)", "setting": "[1]; intravenous", "result": 37.7, "unit": "%"}, {"measurement": "administered dose recovered in feces (mean)", "setting": "[1]; oral", "result": 51.9, "unit": "%"}, {"measurement": "urinary excretion of administered dose (mean)", "setting": "[1]; oral", "result": 32.0, "unit": "%"}, {"measurement": "Sum % of dose (integrated radioactive peaks), feces", "setting": "[1]; male intact rats, oral 40 mg/kg", "result": "45.9 % of dose"}, {"measurement": "Total % of dose (total radioactivity in sample), feces", "setting": "[1]; [16]", "result": "59 % of dose"}, {"measurement": "Total % of dose (total radioactivity in sample), urine", "setting": "[1]; [16]", "result": "28 % of dose"}, {"measurement": "Total % of dose (total radioactivity in sample), feces", "setting": "[1]; [17]", "result": "58.7 % of dose"}, {"measurement": "Total % of dose (total radioactivity in sample), urine", "setting": "[1]; [17]", "result": "28.2 % of dose"}, {"measurement": "percentage of dose in feces", "setting": "[1]; male intact rats, 40 mg/kg", "result": "40 % of dose and 39.6 % of dose"}, {"measurement": "percentage of dose in urine", "setting": "[1]; male intact rats, 40 mg/kg", "result": "20 % of dose and 20.3 % of dose"}, {"measurement": "Sum µmol equiv/L (integrated radioactive peaks) in plasma", "setting": "[1]; male rats, 1 h", "result": 20.3, "unit": "µmol equiv/L"}, {"measurement": "Total µmol equiv/L (total radioactivity) in plasma", "setting": "[1]; male rats, 1 h, oral", "result": 23.4, "unit": "µmol equiv/L"}, {"measurement": "% of total radioactivity in plasma", "setting": "[1]; male rats, 1 h, oral 40 mg/kg", "result": "78.2 % of total"}, {"measurement": "Sum µmol equiv/L (integrated radioactive peaks) in plasma", "setting": "[1]; male rats, 3 h", "result": 13.6, "unit": "µmol equiv/L"}, {"measurement": "Total µmol equiv/L (total radioactivity) in plasma", "setting": "[1]; male rats, 3 h, oral", "result": 17.1, "unit": "µmol equiv/L"}, {"measurement": "% of total radioactivity in plasma", "setting": "[1]; male rats, 3 h, oral 40 mg/kg", "result": "66.8 % of total"}, {"measurement": "Sum µmol equiv/L (integrated radioactive peaks) in plasma", "setting": "[1]; male rats, 8 h", "result": 13.7, "unit": "µmol equiv/L"}, {"measurement": "Total µmol equiv/L (total radioactivity) in plasma", "setting": "[1]; male rats, 8 h, oral", "result": 16.9, "unit": "µmol equiv/L"}, {"measurement": "% of total radioactivity in plasma", "setting": "[1]; male rats, 8 h, oral 40 mg/kg", "result": "70.9 % of total"}, {"measurement": "concentration at 1 h", "setting": "[1]; male, 40 mg/kg", "result": 18.3, "unit": "µM"}, {"measurement": "concentration at 3 h", "setting": "[1]; male, 40 mg/kg", "result": 11.4, "unit": "µM"}, {"measurement": "concentration at 8 h", "setting": "[1]; male, 40 mg/kg", "result": 12, "unit": "µM"}, {"measurement": "radioactivity recovered in bile (mean)", "setting": "[1]; orally dosed BDC female rats", "result": 10.4, "unit": "%"}, {"measurement": "radioactivity recovered in feces (mean)", "setting": "[1]; orally dosed BDC female rats", "result": 23.2, "unit": "%"}, {"measurement": "radioactivity recovered in urine (mean)", "setting": "[1]; orally dosed BDC female rats", "result": 54.7, "unit": "%"}, {"measurement": "radioactivity recovered in bile (mean)", "setting": "[1]; orally dosed BDC male rats", "result": 21.4, "unit": "%"}, {"measurement": "radioactivity recovered in feces (mean)", "setting": "[1]; orally dosed BDC male rats", "result": 27.5, "unit": "%"}, {"measurement": "radioactivity recovered in urine (mean)", "setting": "[1]; orally dosed BDC male rats", "result": 37.3, "unit": "%"}, {"measurement": "share of radioactivity (integrated radiochromatographic peaks) in plasma", "setting": "[1]; rats, oral 40 mg/kg, all time points (1, 3, 8 h)", "result": "> 67", "unit": "%"}, {"measurement": "Drug-Related Exposure (%)", "setting": "[2]; day 28, Female (125 mg/kg)", "result": 76, "unit": "%"}, {"measurement": "Drug-Related Exposure (%)", "setting": "[2]; day 28, Female (250 mg/kg)", "result": 74, "unit": "%"}, {"measurement": "Drug-Related Exposure (%)", "setting": "[2]; day 28, Female (500 mg/kg)", "result": 57, "unit": "%"}, {"measurement": "Drug-Related Exposure (%)", "setting": "[2]; day 28, Male (125 mg/kg)", "result": 78, "unit": "%"}, {"measurement": "plasma concentration", "setting": "[3]; 5 mg once daily", "result": 0.028, "unit": "µM"}, {"measurement": "plasma concentration", "setting": "[3]; 10 mg once daily", "result": 0.053, "unit": "µM"}, {"measurement": "plasma concentration", "setting": "[3]; 15 mg once daily", "result": 0.086, "unit": "µM"}, {"measurement": "percentage free drug in plasma", "setting": "[4]", "result": "36.1 ± 1.0", "unit": "%"}, {"measurement": "percentage free drug in plasma", "setting": "[5]", "result": "22.0 ± 0.49", "unit": "%"}, {"measurement": "percentage free drug in plasma", "setting": "[6]", "result": "31.9 ± 0.50", "unit": "%"}, {"measurement": "NOAEL at 3 month", "setting": "[7]", "result": 125, "unit": "mg/kg/day"}, {"measurement": "NOAEL at 3 month", "setting": "[8]", "result": 100, "unit": "mg/kg/day"}, {"measurement": "IC50", "setting": "MPO", "result": 1.5, "unit": "nM"}, {"measurement": "permeability", "setting": "[9]", "result": "high permeability"}, {"measurement": "bioavailability", "setting": "[10]", "result": "good bioavailability"}, {"measurement": "clearance", "setting": "[10]", "result": "moderate clearance"}, {"measurement": "bioavailability", "setting": "[11]", "result": "good bioavailability"}, {"measurement": "clearance", "setting": "[11]", "result": "moderate clearance"}]}
{"smiles": "c1cc2c3c(c1)[C@H]1CCC[C@H]1CN3CCNC2", "note": "[vabicaserin]", "values": [{"measurement": "exposure of the carbamoyl glucuronide metabolite relative to parent", "setting": "[12]", "result": 60, "unit": "fold"}]}
